Measured values taken from ChEMBL document CHEMBL1629660, “Pharmacodynamics of tigecycline against phenotypically diverse Staphylococcus aureus isolates in a murine thigh model” (Antimicrob Agents Chemother, 2009).

Assays:
[1] = Cmax in neutropenic ICR mouse infected with Staphylococcus aureus ATCC 29213 at 25 mg/kg, sc by HPLC; type: ADME, organism-based; parameters: dose 25 mg/kg, route subcutaneous; conditions: in vivo
Outline: (§1)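 Neutropenic female ICR mice (cyclophosphamide 150 and 100 mg/kg ip, 4 days and 1 day before inoculation), both thighs inoculated im with ~10^7 CFU/ml of ATCC 29213. Single sc doses of 50, 25, 12.5 or 6.25 mg/kg. Cardiac blood taken from groups of six at 8–12 times over 0.5–24 h. Serum measured by HPLC (linear 0.05–5 µg/ml). Two-compartment fit by nonlinear least squares; AUC by trapezoidal rule.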

[2] = Tmax in neutropenic ICR mouse infected with Staphylococcus aureus ATCC 29213 at 25 mg/kg, sc by HPLC; type: ADME, organism-based; parameters: dose 25 mg/kg, route subcutaneous; conditions: in vivo; outline: as §1
[3] = AUC (0 to 24 hrs) in neutropenic ICR mouse infected with Staphylococcus aureus ATCC 29213 at 6.25 mg/kg, sc by HPLC; type: ADME, organism-based; parameters: time < 24 hr, dose 6.25 mg/kg, route subcutaneous; conditions: plasma; outline: as §1
[4] = Elimination half life in neutropenic ICR mouse infected with methicillin-sensitive Staphylococcus aureus ATCC 29213 at 50 mg/kg, sc by HPLC; type: ADME, organism-based; parameters: dose 50 mg/kg, route subcutaneous; conditions: in vivo, read-out: beta t1/2 (converted); outline: as §1
[5] = Protein binding in methicillin-sensitive Staphylococcus aureus ATCC 29213-infected neutropenic ICR mouse serum at 6.25 mg/kg, sc by HPLC; type: ADME, organism-based; parameters: dose 6.25 mg/kg, route subcutaneous; conditions: read-out: PB (converted)
[6] = fAUC/MIC in community acquired methicillin-resistant Staphylococcus aureus isolate 156-infected neutropenic ICR mouse at 80% effective exposure index; type: functional
Outline: (§2)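 Single-dose serum PK in infected neutropenic mice (sc 6.25–50 mg/kg; HPLC; two-compartment fit; AUC by trapezoidal rule; lower doses simulated). Free fraction from ultrafiltration of spiked mouse serum, in triplicate. Free exposures divided by modal MIC and plotted against 24-h log10 CFU change with a sigmoidal Emax model; EI50, EI80 and stasis values read from the fitted curves.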

[7] = fAUC/MIC in community acquired methicillin-resistant Staphylococcus aureus isolate 156-infected neutropenic ICR mouse at 50% effective exposure index; type: functional; outline: as §2
[8] = fAUC/MIC in community acquired methicillin-resistant Staphylococcus aureus isolate 144-infected neutropenic ICR mouse at stasis dose; type: functional; outline: as §2
Staphylococcus aureus [9] = test: Antimicrobial activity against methicillin-sensitive Staphylococcus aureus ATCC 25923 infected in neutropenic ICR mouse assessed as change in bacterial load after 24 hrs; type: functional
Outline: (§3)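 Female ICR mice (~25 g) made neutropenic with cyclophosphamide 150 and 100 mg/kg ip, 4 and 1 days before infection. Each thigh inoculated im with 0.1 ml of ~10^7 CFU/ml from an overnight subculture. Tigecycline sc (0.2 ml) given 2 h later as single or multiple doses of 1.56–50 mg/kg, 1.56–400 mg/kg/day, 3 mice/group. Saline-injected controls. Thighs harvested at 24 h, homogenized in saline, plated on blood agar; log10 CFU change vs 0-h controls.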

Staphylococcus aureus [10] = test: Antimicrobial activity against hospital-acquired methicillin-resistant Staphylococcus aureus isolate 56 infected in neutropenic ICR mouse assessed as change in bacterial load after 24 hrs; type: functional; outline: as §3
Staphylococcus aureus [11] = test: Antimicrobial activity against hospital-acquired methicillin-resistant Staphylococcus aureus isolate 152 infected in neutropenic ICR mouse assessed as change in bacterial load after 24 hrs; type: functional; outline: as §3
Staphylococcus aureus [12] = test: Antimicrobial activity against community acquired methicillin-resistant Staphylococcus aureus isolate 156 infected in neutropenic ICR mouse assessed as change in bacterial load after 24 hrs; type: functional; outline: as §3
Staphylococcus aureus [13] = test: Antimicrobial activity against community acquired methicillin-resistant Staphylococcus aureus isolate 156 infected in immunocompetent ICR mouse assessed as reduction in bacterial load at 12.5 […] after 24 hrs; type: functional
Outline: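 Non-neutropenic ICR mice (no cyclophosphamide). Each thigh inoculated im with 0.1 ml of ~10^8 CFU/ml. Tigecycline given sc once daily at 1.56, 3.13, 6.25 or 12.5 mg/kg starting 2 h post-infection, 3 mice/group. Thighs harvested at 24 h, homogenized, plated on blood agar; log10 CFU change vs 0-h controls.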

[14] = fAUC/MIC in community acquired methicillin-resistant Staphylococcus aureus isolate 156 infected-immunocompetent ICR mouse at 6.25 […], sc QD; type: functional
Outline: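 Derived from neutropenic-mouse serum PK (HPLC, two-compartment fit) with ultrafiltration protein-binding correction, divided by modal MIC.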

Staphylococcus aureus [15] = test: Antimicrobial activity against community acquired methicillin-resistant Staphylococcus aureus isolate 156 infected in neutropenic ICR mouse assessed as change in bacterial load at 3.13 […] after 24 hrs; type: functional; outline: as §3
Staphylococcus aureus [16] = test: Antimicrobial activity against community acquired methicillin-resistant Staphylococcus aureus isolate 156 infected in neutropenic ICR mouse assessed as change in bacterial load at 12.5 […] after 24 hrs; type: functional; outline: as §3
[17] = Plasma protein binding in mouse; type: ADME, cell-free; conditions: read-out: PPB (converted)
[18] = Plasma protein binding in human; type: ADME, cell-free; conditions: read-out: PPB (converted)
Acinetobacter baumannii [19] = test: Antimicrobial activity against carbapenem-intermediate,-resistant Acinetobacter baumannii assessed as decrease in bacterial count at 0.6 times of MIC after 24 hrs by time kill analysis; type: functional
Acinetobacter baumannii [20] = test: Antimicrobial activity against carbapenem-intermediate,-resistant Acinetobacter baumannii assessed as decrease in bacterial count at 0.8 times of MIC after 48 hrs by time kill analysis; type: functional
[21] = AUC in neutropenic ICR mouse infected with Staphylococcus aureus ATCC 29213 at 6.25 to 50 mg/kg, sc; type: ADME, organism-based; parameters: dose 6.25-50 mg/kg, route subcutaneous; conditions: plasma; outline: as §1
[22] = r2 for fAUC/MIC in methicillin-sensitive Staphylococcus aureus ATCC 29213-infected neutropenic ICR mouse
[23] = r2 for fCmax/MIC in methicillin-sensitive Staphylococcus aureus ATCC 29213-infected neutropenic ICR mouse
[24] = r2 of fAUC/MIC in hospital-acquired methicillin-resistant Staphylococcus aureus isolate 56-infected neutropenic ICR mouse
[25] = r2 for fT>MIC in community acquired methicillin-resistant Staphylococcus aureus isolate 144-infected neutropenic ICR mouse
[26] = r2 of fCmax/MIC in hospital-acquired methicillin-resistant Staphylococcus aureus isolate 152-infected neutropenic ICR mouse
[27] = r2 for fAUC/MIC in hospital-acquired methicillin-resistant Staphylococcus aureus isolate 152-infected neutropenic ICR mouse
[28] = r2 for fAUC/MIC in community acquired methicillin-resistant Staphylococcus aureus isolate 147-infected neutropenic ICR mouse
[29] = Protein binding in methicillin-sensitive Staphylococcus aureus ATCC 29213-infected neutropenic ICR mouse serum at 6 µg/ml by HPLC; conditions: read-out: PB (converted)
[30] = Protein binding in methicillin-sensitive Staphylococcus aureus ATCC 29213-infected neutropenic ICR mouse serum at 1.5 µg/ml by HPLC; conditions: read-out: PB (converted)

## CN(C)c1cc(NC(=O)CNC(C)(C)C)c(O)c2c1C[C@H]1C[C@H]3[C@H](N(C)C)C(O)=C(C(N)=O)C(=O)[C@@]3(O)C(O)=C1C2=O [TIGECYCLINE]
[1]
  Cmax: 5330 ng/mL
[2]
  Tmax: 0.53 h
[3]
  AUC(0-t) at 24 h: 4800 ng·h/mL
[4]
  half-life: 7.36 h
[5]
  fraction unbound: 0.188
[6]
  fAUC/MIC: 13
[7]
  fAUC/MIC: 5.1
[8]
  fAUC/MIC: 2.6
Staphylococcus aureus [9]
  log10CFU/ml: 1.4
Staphylococcus aureus [10]
  log10CFU/ml: 2
Staphylococcus aureus [11]
  log10CFU/ml: 1.8
Staphylococcus aureus [12]
  log10CFU/ml: 2.1
Staphylococcus aureus [13]
  log10cfu: 1.6
[14]
  fAUC/MIC: 7.2
Staphylococcus aureus [15]
  log10CFU/ml: 0.5
Staphylococcus aureus [16]
  log10CFU/ml: -1.1
[17]
  fraction unbound: 0.188
[18]
  fraction unbound: 0.29
Acinetobacter baumannii [19]
  log10cfu: 1.5
Acinetobacter baumannii [20]
  log10cfu: 3.5
[21]
  AUC: 1200 ng·h/mL
[22]
  r2: 0.983
[23]
  r2: 0.974
[24]
  r2: 0.957
[25]
  r2: 0.552%
[26]
  r2: 0.953
[27]
  r2: 0.997
[28]
  r2: 0.966
[29]
  fraction unbound: 0.069
[30]
  fraction unbound: 0.173
